Activity calls are given as the source filed them. The rule behind the calls is not given here.
Assays:
[1] = target: T1, Tyrosinase (Agaricus bisporus) (UniProt O42713); details: at 25 µM
T1 sequence (whole entry): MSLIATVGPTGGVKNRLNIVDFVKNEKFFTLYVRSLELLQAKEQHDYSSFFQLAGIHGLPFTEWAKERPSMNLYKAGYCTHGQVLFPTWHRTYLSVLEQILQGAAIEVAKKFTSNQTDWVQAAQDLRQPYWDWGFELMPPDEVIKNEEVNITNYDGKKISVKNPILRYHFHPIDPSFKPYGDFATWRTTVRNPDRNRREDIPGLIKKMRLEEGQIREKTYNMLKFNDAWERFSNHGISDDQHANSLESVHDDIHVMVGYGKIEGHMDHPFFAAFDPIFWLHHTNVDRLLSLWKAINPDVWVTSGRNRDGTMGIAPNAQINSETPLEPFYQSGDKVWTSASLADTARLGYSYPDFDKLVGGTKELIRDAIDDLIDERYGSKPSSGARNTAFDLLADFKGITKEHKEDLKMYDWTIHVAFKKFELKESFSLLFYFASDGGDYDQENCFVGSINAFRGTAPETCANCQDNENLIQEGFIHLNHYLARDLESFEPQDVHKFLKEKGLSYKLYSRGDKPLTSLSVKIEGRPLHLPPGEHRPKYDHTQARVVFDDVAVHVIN

[2] = target: T1, Tyrosinase (Agaricus bisporus); test: Potency index, ratio of compound effect to kojic acid effect for inhibition of mushroom tyrosinase at 25 uM using L-tyrosine as substrate
B16-F10 [3] = test: Cytotoxicity against mouse B16F10 cells assessed as reduction in cell viability at 5 to 25 uM after 24 hrs by WST8 assay; assay type: cell-based; details: b16-f10, 24 h
How it was run: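 Murine B16F10 cells in DMEM with 10% FBS and penicillin/streptomycin at 37 °C, 5% CO2, in 96-well plates. Pre-cultured cells exposed to 0, 5, 10 or 25 µM for 24 h. WST-8 reagent then added for 30 min to 2 h, absorbance read at 450 nm, viability given as % of control. Triplicate; means ± SEM.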

[4] = target: T1, Tyrosinase (Agaricus bisporus); test: Competitive inhibition of mushroom tyrosinase at 10 to 40 nM using varying levels of L-tyrosine as substrate by Lineweaver-Burk plot analysis
How it was run: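 Mushroom tyrosinase (200 units) with inhibitor at 10, 20 and 40 nM and L-tyrosine 0.03125 to 16 mM, in 50 mM potassium phosphate pH 6.5. Initial dopachrome formation rate taken as ΔOD475/min. Km and Vmax from Lineweaver–Burk plots (1/V vs 1/[S]); Ki from modified Michaelis–Menten equation. Triplicate.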

B16-F10 [5] = test: Antimelanogenic activity in alpha-MSH-stimulated mouse B16F10 cells assessed as reduction in melanin content treated at 24 hrs post alpha-MSH stimulation and measured after 24 hrs; assay type: functional, cell-based
How it was run: (§1)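 Cells grown in 24-well plates for 24 h, then stimulated with 1 µM α-MSH and treated with 0, 5, 10 or 25 µM test agent (kojic acid 25 µM as reference) for 24 h. Washed with PBS, melanin dissolved in 200 µL 1N NaOH, absorbance read at 405 nm. Triplicate; means ± SEM, one-way ANOVA with Tukey's test.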

[6] = target: T2, Tyrosinase (Mus musculus) (UniProt P11344); test: Inhibition of tyrosinase in alpha-MSH-stimulated mouse B16F10 cells assessed as reduction in dopachrome production using L-DOPA as substrate measured after 24 hrs by spectrophotometric method
T2 sequence (whole entry): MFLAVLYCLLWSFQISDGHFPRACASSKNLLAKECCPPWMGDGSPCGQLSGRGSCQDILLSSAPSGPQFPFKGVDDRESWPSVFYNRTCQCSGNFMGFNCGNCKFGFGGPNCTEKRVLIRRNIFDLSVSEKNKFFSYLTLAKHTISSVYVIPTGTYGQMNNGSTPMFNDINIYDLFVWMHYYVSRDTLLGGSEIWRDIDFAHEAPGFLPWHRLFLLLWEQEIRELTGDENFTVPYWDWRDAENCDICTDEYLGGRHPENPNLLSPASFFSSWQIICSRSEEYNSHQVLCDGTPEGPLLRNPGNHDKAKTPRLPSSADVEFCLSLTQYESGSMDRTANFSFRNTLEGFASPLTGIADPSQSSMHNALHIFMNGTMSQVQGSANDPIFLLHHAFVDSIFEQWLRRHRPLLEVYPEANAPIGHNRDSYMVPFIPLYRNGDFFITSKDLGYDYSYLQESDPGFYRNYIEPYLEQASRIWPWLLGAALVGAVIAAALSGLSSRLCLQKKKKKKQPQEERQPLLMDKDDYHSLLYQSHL
How it was run: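 B16F10 cells activated with 1 µM α-MSH, then given 0, 5, 10 or 25 µM test agent or 25 µM kojic acid for 24 h. Cells washed with PBS and lysed in 50 mM PBS pH 6.8 with 0.1 mM PMSF and 1% Triton X-100. Lysate frozen at -80 °C for 30 min, spun 12,000 rpm 30 min at 4 °C. Supernatant (80 µL) mixed with 20 µL 10 mM L-dopa, 37 °C for 30 min, OD read at 500 nm. Triplicate.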

Tyrosinase = target: T3, Tyrosinase (Agaricus bisporus, UniProt O42713); test: Inhibition of mushroom tyrosinase using L-tyrosine as substrate incubated for 30 mins by spectrophotometric method
T3 sequence (O42713 whole entry): T1 sequence (whole entry)
How it was run: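 Mushroom tyrosinase with test sample (final 25 µM) in substrate mix of 14.7 mM potassium phosphate buffer and 293 µM L-tyrosine (1:1, v/v), incubated 30 min at 37 °C. Dopachrome absorbance read at 450 nm; % inhibition calculated against untreated control. Kojic acid 25 µM and arbutin 400 µM as positive controls. Triplicate; means ± SEM.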

B16-F10 [7] = test: Antimelanogenic activity in alpha-MSH-stimulated mouse B16F10 cells assessed as reduction in melanin content at 25 uM treated at 24 hrs post alpha-MSH stimulation and measured after 24 hrs relative to control; assay type: functional; design: scale not given: the % may be the effect or the level left
How it was run: as §1

Question: COc1cc(/C=C/C(=O)Nc2ccccc2)ccc1O was tested. Which inhibition [1] did it give?
Answer: 59%

Question: With COc1ccc(/C=C/C(=O)NCc2ccccc2)cc1O as the molecule, how does the inhibition [1] read?
Answer: 31.5%

Question: For O=C(/C=C/c1ccc(O)cc1)NCc1ccccc1, which inhibition [1] is on record?
Answer: inactive

Question: For O=C(/C=C/c1ccc(O)c(O)c1)Nc1ccccc1, which inhibition [1] is on record?
Answer: inactive

Question: For O=C(/C=C/c1ccc(O)c(O)c1)NCc1ccccc1, which inhibition [1] is on record?
Answer: 10%

Question: For O=C1CC(c2ccc(O)c(O)c2)c2ccccc2N1 (configuration not stated), which inhibition [1] is on record?
Answer: inactive

Question: CCN(CC)C(=O)/C=C/c1ccc(OC)c(O)c1 was tested. Which inhibition [1] did it give?
Answer: 20.7%

Question: CCN(CC)C(=O)/C=C/c1ccc(O)cc1 was tested. Which inhibition [1] did it give?
Answer: inactive

Question: Which inhibition [1] does the source give for O=C1CC(c2ccc(O)cc2)c2ccccc2N1 (configuration not stated) here?
Answer: inactive

Question: With CCN(CC)C(=O)/C=C/c1ccc(O)cc1O as the molecule, how does the Ratio [2] read?
Answer: 3

Question: And the Activity (B16-F10 [3])?
Answer: Non-Toxic

Question: And the inhibition [4]?
Answer: Active

Question: And the Activity (B16-F10 [5])?
Answer: Dose-dependent effect

Question: And the inhibition [6]?
Answer: Dose-dependent effect

Question: And the IC50 (Tyrosinase)?
Answer: 11.2 nM

Question: And the Activity (B16-F10 [7])?
Answer: 78.07%

Question: What about the inhibition [1] of the same molecule?
Answer: 96.2%

Question: For CCN(CC)C(=O)/C=C/c1ccc(O)c(O)c1, which inhibition [1] is on record?
Answer: inactive

Question: Which inhibition [1] does the source give for CCN(CC)C(=O)/C=C/c1ccc(O)c(OC)c1 here?
Answer: 61.9%

Question: What does the source list for O=C(/C=C/c1ccc(O)cc1O)NCc1ccccc1?
Answer: Ratio [2]: 3; Activity (B16-F10 [3]): Non-Toxic; Activity (B16-F10 [5]): Dose-dependent effect; inhibition [6]: Dose-dependent effect; Activity (B16-F10 [7]): 65.84%; inhibition [1]: 85.4%

Question: How did the inhibition [1] turn out when COc1cc(C2CC(=O)Nc3ccccc32)ccc1O (configuration not stated) was run?
Answer: inactive

Question: With COc1ccc(/C=C/C(=O)Nc2ccccc2)cc1O as the molecule, how does the inhibition [1] read?
Answer: 29.7%

Question: Which Activity (B16-F10 [7]) does the source give for O=c1cc(CO)occ1O [KOJIC ACID] here?
Answer: 44.26%

Question: Which Ratio [2] does the source give for COc1cc(/C=C/C(=O)NCc2ccccc2)ccc1O here?
Answer: 3

Question: And the Activity (B16-F10 [3])?
Answer: Non-Toxic

Question: And the Activity (B16-F10 [5])?
Answer: Dose-dependent effect

Question: What about the inhibition [6] of the same molecule?
Answer: Dose-dependent effect

Question: What about the Activity (B16-F10 [7]) of the same molecule?
Answer: 80.43%

Question: What about the inhibition [1] of the same molecule?
Answer: 82.9%

Question: Which results are given for O=C(/C=C/c1ccc(O)cc1O)Nc1ccccc1?
Answer: Ratio [2]: 3; Activity (B16-F10 [3]): Non-Toxic; inhibition [4]: Active; Activity (B16-F10 [5]): Dose-dependent effect; inhibition [6]: Dose-dependent effect; IC50 (Tyrosinase): 25.6 nM; Activity (B16-F10 [7]): 63.97%

Question: Which inhibition [1] does the source give for COc1ccc(C2CC(=O)Nc3ccccc32)cc1O (configuration not stated) here?
Answer: 25.9%
